Measured values reported in ChEMBL document CHEMBL4382225, “Dimeric cinnamoylamide analogues for regulation of tyrosinase activity in melanoma cells: A role of diamide-link chain length” (Bioorg Med Chem, 2018).
Calls of active or inactive are those of the source. The rule behind the calls is not given here.

Key:
[1] = target: T1, Tyrosinase (Agaricus bisporus, UniProt O42713); experiment: Inhibition of mushroom tyrosinase
T1 sequence (O42713 whole entry): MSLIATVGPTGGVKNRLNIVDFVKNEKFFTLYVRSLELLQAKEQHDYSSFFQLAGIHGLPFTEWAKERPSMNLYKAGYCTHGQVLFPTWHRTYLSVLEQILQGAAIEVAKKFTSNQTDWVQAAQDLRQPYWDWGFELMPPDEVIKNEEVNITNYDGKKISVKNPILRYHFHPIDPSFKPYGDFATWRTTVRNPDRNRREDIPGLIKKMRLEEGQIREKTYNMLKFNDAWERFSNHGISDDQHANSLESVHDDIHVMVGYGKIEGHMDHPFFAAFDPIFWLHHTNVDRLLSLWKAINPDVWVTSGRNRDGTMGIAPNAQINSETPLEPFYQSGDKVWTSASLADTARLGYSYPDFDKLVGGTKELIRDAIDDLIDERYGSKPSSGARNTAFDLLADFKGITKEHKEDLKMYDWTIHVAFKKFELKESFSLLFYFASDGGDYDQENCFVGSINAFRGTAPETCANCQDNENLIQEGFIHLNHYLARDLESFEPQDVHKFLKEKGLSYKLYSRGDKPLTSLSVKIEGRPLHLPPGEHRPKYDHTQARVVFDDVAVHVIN

[2] = test system: B16-F1; experiment: Cytotoxicity against mouse B16-F1 cells at 100 to 200 uM after 72 hrs by MTT assay; assay type: cell-based; conditions: b16-f1, 72 h
Outline: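 B16F1 cells grown in DMEM with 10% FBS and 1% penicillin/streptomycin at 37 °C, 5% CO₂. Seeded 1 × 10⁴ cells/well, treated at 100, 150 and 200 μM for 72 h. Medium removed, MTT added for 1 h, formazan dissolved in DMSO, absorbance at 570 nm. Mean SD of three independent experiments vs untreated cells.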

[3] = target: T2, Tyrosinase (Mus musculus, UniProt P11344); experiment: Inhibition of tyrosinase in mouse B16-F1 cells; assay type: cell-based
T2 sequence (P11344 whole entry): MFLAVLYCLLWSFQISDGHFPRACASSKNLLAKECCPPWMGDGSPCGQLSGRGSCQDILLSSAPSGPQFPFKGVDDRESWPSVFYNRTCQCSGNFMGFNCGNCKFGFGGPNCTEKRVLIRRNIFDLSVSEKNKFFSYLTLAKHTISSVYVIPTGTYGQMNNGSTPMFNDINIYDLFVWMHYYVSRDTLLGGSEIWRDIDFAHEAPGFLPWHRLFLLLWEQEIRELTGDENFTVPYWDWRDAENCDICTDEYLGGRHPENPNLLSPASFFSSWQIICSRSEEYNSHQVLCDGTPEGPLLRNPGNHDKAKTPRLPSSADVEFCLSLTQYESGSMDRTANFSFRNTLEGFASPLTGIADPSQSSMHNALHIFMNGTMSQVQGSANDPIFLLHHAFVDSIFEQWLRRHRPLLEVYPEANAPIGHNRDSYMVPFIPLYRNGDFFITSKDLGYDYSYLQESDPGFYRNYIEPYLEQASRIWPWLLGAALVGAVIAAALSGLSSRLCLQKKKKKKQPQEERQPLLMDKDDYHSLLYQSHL
Outline: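 Lysate of B16F1 cells in RIPA buffer, spun 13,000 rpm for 30 min at 4 °C, supernatant protein quantified by BCA. IC₅₀; mean (SD) of three independent experiments.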

[4] = test system: B16-F1; experiment: Antimelanogenic activity in mouse B16-F1 cells assessed as reduction in alpha-MSH-stimulated melanin production preincubated for 72 hrs followed by alpha-MSH-stimulation and measured after 2 hrs; assay type: functional, cell-based
Outline: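 B16F1 cells seeded at 1 × 10⁵ cells/well, exposed to compound at indicated concentrations (up to 150 μM) together with 200 nM α-MSH for 72 h. Cells washed twice in PBS, dissolved in 1 N NaOH with 10% DMSO at 80 °C for 2 h, lysate absorbance read at 405 nm. IC₅₀ for melanin production; mean (SD) of three independent experiments.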

[5] = Antioxidant activity assessed as DPPH free radical scavenging activity after 10 mins; assay type: functional
[6] = Metal chelating activity of the compound assessed as Cu2+-compound complex formation at 50 uM after 10 mins by UV-Vis spectrophotometric analysis
Outline: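 Copper chelation by UV–vis spectra (220–400 nm). 50 μL of 50 μM compound in ethanol mixed with 0.95 mL aqueous 10 μM CuSO₄, or water as control, incubated at 25 °C for 10 min before spectra recorded.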

[7] = Drug uptake in mouse B16-F1 cells; assay type: ADME, cell-based

IC50 [1] [µM] | IC50 [3] [µM] | IC50 [4] [µM] | EC50 [5] [µM] | Activity [6] | Drug uptake [7] | SMILES | Activity [2]
80.2 | > 150 | > 150 | 4200 | – | – | COc1ccc(/C=C/C(=O)NCCCCNC(=O)/C=C/c2ccc(OC)c(O)c2)cc1O | Non-Toxic
95.3 | > 150 | > 150 | > 5000 | – | – | O=C(/C=C/c1cccc(O)c1)NCCNC(=O)/C=C/c1cccc(O)c1 | Non-Toxic
3.4 | 4.6 | 45.6 | > 5000 | Active | – | O=C(/C=C/c1ccc(O)cc1)NCCCNC(=O)/C=C/c1ccc(O)cc1 | Non-Toxic
– | – | – | 180 | – | – | O=C1O[C@H]([C@@H](O)CO)C(O)=C1O [ASCORBIC ACID] | –
108 | 88.4 | > 150 | 830 | Active | – | COc1cc(/C=C/C(=O)NCCCCNC(=O)/C=C/c2ccc(O)c(OC)c2)ccc1O [TERRESTRIBISAMIDE] | Non-Toxic
4.6 | > 150 | > 150 | > 5000 | – | – | O=C(/C=C/c1ccc(O)cc1)NCCNC(=O)/C=C/c1ccc(O)cc1 | Non-Toxic
55.2 | 40.2 | 95.3 | > 5000 | Active | – | O=C(/C=C/c1cccc(O)c1)NCCCNC(=O)/C=C/c1cccc(O)c1 | Non-Toxic
6.5 | > 150 | > 150 | > 5000 | – | Active | O=C(/C=C/c1ccc(O)cc1)NCCCCNC(=O)/C=C/c1ccc(O)cc1 | Non-Toxic
– | – | 148 | 1700 | – | – | OC[C@H]1O[C@@H](Oc2ccc(O)cc2)[C@H](O)[C@@H](O)[C@@H]1O [ARBUTIN] | –
84.2 | > 150 | > 150 | 2210 | – | – | COc1ccc(/C=C/C(=O)NCCNC(=O)/C=C/c2ccc(OC)c(O)c2)cc1O | Non-Toxic
98.3 | 65.2 | 123 | 150 | Active | Active | COc1cc(/C=C/C(=O)NCCCNC(=O)/C=C/c2ccc(O)c(OC)c2)ccc1O | Non-Toxic
> 150 | > 150 | > 150 | > 5000 | – | Active | O=C(/C=C/c1cccc(O)c1)NCCCCNC(=O)/C=C/c1cccc(O)c1 | Non-Toxic
55.3 | 46.7 | 111 | 2310 | Active | Active | COc1ccc(/C=C/C(=O)NCCCNC(=O)/C=C/c2ccc(OC)c(O)c2)cc1O | Non-Toxic
> 150 | > 150 | > 150 | 90 | – | – | COc1cc(/C=C/C(=O)NCCNC(=O)/C=C/c2ccc(O)c(OC)c2)ccc1O | Non-Toxic
